Results: ChEMBL document CHEMBL4406905, “The adduct formation between the thioguanine-polyamine ligands and DNA with the AP site under UVA irradiated and non-irradiated conditions” (Bioorg Med Chem, 2019)
The source made the active and inactive calls. The calls are words filed in the database; no cut-off is given here.

What was measured:
[1] = Induction of DNA cleavage in 5'-FAM-DNA1(U)/DNA2(C) duplex DNA (unknown origin) assessed as increase in slower moving bands at 10 uM measured after 1 hr by fluorescence based PAGE analysis
[2] = Induction of DNA cleavage in 5'-FAM-DNA1(U)/DNA2(A) duplex DNA (unknown origin) assessed as formation DNA8 at 10 uM measured for 5 hrs by fluorescence based PAGE analysis
Procedure, shortened: (§1)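 DNA1(U)/DNA2(X) was annealed 5 min at 70 °C and treated with uracil-DNA glycosylase (0.2 unit/µl, pH 7.4, 37 °C, 15 min) to form the AP site. The 100 nM duplex was re-annealed in 10 mM HEPES-NaOH pH 7.0 with 100 mM NaCl, then incubated with 10 µM ligand at 37 °C for 5–300 min. Reactions were quenched with urea/EDTA loading buffer on ice. Products were run on 12% denaturing PAGE (8 M urea), imaged by 5'-FAM fluorescence, and band ratios (%) quantified.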

[3] = Photo-activated binding affinity to A-F-C/T-A-G duplex DNA (unknown origin) at 100 uM measured for 24 hrs by HPLC analysis
Procedure, shortened: (§2)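 Duplex at 10 µM (F = tetrahydrofuran AP analogue) with 100 µM ligand in 10 mM HEPES-NaOH pH 7.0, 5 mM DTT and 100 mM NaCl. Irradiated with UVA (4 W, 365 nm) at rt. Analysed by reversed-phase C18 HPLC at 50 °C with 254 nm detection, TEAA pH 7.0/MeCN gradient. Product peak identified by MALDI-TOF MS.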

[4] = Induction of DNA cleavage in 5'-FAM-DNA1(U)/DNA2(A) duplex DNA (unknown origin) assessed as formation of DNA8 at 10 uM by fluorescence based PAGE analysis
Procedure, shortened: as §1

[5] = Binding affinity to C-G-A/G-C-T duplex DNA (unknown origin) assessed as change in melting temperature at 10 uM by UV-Vis spectrophotometric analysis (reference value: 55.2 +/- 0.1 degC)
[6] = Induction of DNA cleavage in 5'-FAM-DNA1(U)/DNA2(C) duplex DNA (unknown origin) assessed as formation of delta elimination production DNA7 at 10 uM measured for 5 hrs by fluorescence based PAGE analysis
Procedure, shortened: as §1

[7] = Binding affinity to A-T-C/T-A-G duplex DNA (unknown origin) assessed as change in melting temperature at 10 uM by UV-Vis spectrophotometric analysis (reference value: 52.0 +/- 0.1 degC)
[8] = Binding affinity to C-F-A/G-C-T duplex DNA (unknown origin) assessed as change in melting temperature at 10 uM by UV-Vis spectrophotometric analysis (reference value: 32.0 +/- 0.4 degC)
[9] = Induction of DNA cleavage in 5'-FAM-DNA1(U)/DNA2(C) duplex DNA (unknown origin) assessed as formation DNA8 at 10 uM measured for 5 hrs by fluorescence based PAGE analysis
Procedure, shortened: as §1

[10] = Binding affinity to A-A-C/T-T-G duplex DNA (unknown origin) assessed as change in melting temperature at 10 uM by UV-Vis spectrophotometric analysis (reference value: 52.1 +/- 0.1 degC)
[11] = Binding affinity to A-F-C/T-A-G duplex DNA (unknown origin) assessed as change in melting temperature at 10 uM by UV-Vis spectrophotometric analysis (reference value: 33.6 +/- 0.2 degC)
[12] = Binding affinity to A-G-C/T-C-G duplex DNA (unknown origin) assessed as change in melting temperature at 10 uM by UV-Vis spectrophotometric analysis (reference value: 48.5 +/- 0.1 degC)
[13] = Photo-activated binding affinity to A-F-C/T-T-G duplex DNA (unknown origin) at 100 uM measured for 24 hrs by HPLC analysis
Procedure, shortened: as §2

[14] = Binding affinity to A-F-C/T-T-G duplex DNA (unknown origin) assessed as change in melting temperature at 10 uM by UV-Vis spectrophotometric analysis (reference value: 33.0 +/- 0.4 degC)
[15] = Binding affinity to A-F-A/T-C-T duplex DNA (unknown origin) assessed as change in melting temperature at 10 uM by UV-Vis spectrophotometric analysis (reference value: 29.9 +/- 0.3 degC)
[16] = Photo-activated binding affinity to C-F-A/G-C-T duplex DNA (unknown origin) at 100 uM measured for 24 hrs by HPLC analysis
Procedure, shortened: as §2

[17] = Induction of DNA cleavage in 5'-FAM-DNA1(U)/DNA2(A) duplex DNA (unknown origin) assessed as formation of delta elimination production DNA7 at 10 uM measured for 5 hrs by fluorescence based PAGE analysis
Procedure, shortened: as §1

[18] = Induction of DNA cleavage in 5'-FAM-DNA1(U)/DNA2(A) duplex DNA (unknown origin) assessed as formation of beta elimination production DNA4 at 10 uM measured for 5 hrs by fluorescence based PAGE analysis
Procedure, shortened: as §1

[19] = Photo-activated binding affinity to A-F-A/T-C-T duplex DNA (unknown origin) at 100 uM measured for 24 hrs by HPLC analysis
Procedure, shortened: as §2

[20] = Binding affinity to A-F-C/T-G-G duplex DNA (unknown origin) assessed as change in melting temperature at 10 uM by UV-Vis spectrophotometric analysis (reference value: 34.4 +/- 0.2 degC)
[21] = Binding affinity to A-F-C/T-C-G duplex DNA (unknown origin) assessed as change in melting temperature at 10 uM by UV-Vis spectrophotometric analysis (reference value: 30.7 +/- 0.3 degC)
[22] = Photo-activated binding affinity to A-F-C/T-C-G duplex DNA (unknown origin) at 100 uM measured for 24 hrs by HPLC analysis
Procedure, shortened: as §2

[23] = Induction of DNA cleavage in 5'-FAM-DNA1(U)/DNA2(C) duplex DNA (unknown origin) assessed as formation of delta elimination production DNA7 at 10 uM by fluorescence based PAGE analysis
Procedure, shortened: as §1

[24] = Induction of DNA cleavage in 5'-FAM-DNA1(U)/DNA2(C) duplex DNA (unknown origin) assessed as formation of beta elimination production DNA4 at 10 uM measured for 5 hrs by fluorescence based PAGE analysis
Procedure, shortened: as §1

[25] = Induction of DNA cleavage in 5'-FAM-DNA1(U)/DNA2(A) duplex DNA (unknown origin) assessed as change in formation of DNA4 at 10 uM by fluorescence based PAGE analysis
Procedure, shortened: as §1

[26] = Photo-activated binding affinity to A-F-C/T-C-G duplex DNA (unknown origin) assessed as induction of photo reaction at 100 uM measured for 3 hrs by HPLC analysis
Procedure, shortened: as §2

[27] = Binding affinity to A-G-A/T-C-T duplex DNA (unknown origin) assessed as change in melting temperature at 10 uM by UV-Vis spectrophotometric analysis (reference value: 50.3 +/- 0.1 degC)
[28] = Binding affinity to A-C-C/T-G-G duplex DNA (unknown origin) assessed as change in melting temperature at 10 uM by UV-Vis spectrophotometric analysis (reference value: 54.8 +/- 0.0 degC)
[29] = Photo-activated binding affinity to A-F-C/T-G-G duplex DNA (unknown origin) at 100 uM measured for 24 hrs by HPLC analysis
Procedure, shortened: as §2

[30] = Induction of DNA cleavage in 5'-FAM-DNA1(U)/DNA2(C) duplex DNA (unknown origin) assessed as formation of beta elimination production DNA4 at 10 uM measured for 30 min by fluorescence based PAGE analysis
Procedure, shortened: as §1

[31] = Induction of DNA cleavage in 5'-FAM-DNA1(U)/DNA2(C) duplex DNA (unknown origin) assessed as formation of DNA8 at 10 uM by fluorescence based PAGE analysis
Procedure, shortened: as §1

Row | Activity [1] | Activity [2] | Activity [4] | ΔTm [5] [°C] | Activity [6] | ΔTm [7] [°C] | ΔTm [8] [°C] | Activity [9] | ΔTm [10] [°C] | ΔTm [11] [°C] | ΔTm [12] [°C] | ΔTm [14] [°C] | ΔTm [15] [°C] | Activity [17] | Activity [18] | ΔTm [20] [°C] | ΔTm [21] [°C] | Activity [22] | Activity [24] | Activity [25] | Structure (SMILES) | other results
1 | inactive | – | – | – | – | – | – | – | – | – | – | – | – | – | – | – | – | – | – | – | NCCCNCCCNCCCn1cnc2c(=O)[nH]c(N)nc21 | –
2 | Active | Active | Active | 0.4 | Active | 0.5 | 3.5 | Active | 0.2 | 2.3 | 0.7 | 1.2 | 1.8 | Active | Active | 1.6 | 5.4 | Active | Active | Active | NCCCNCCCNCCCn1cnc2c(=S)[nH]c(N)nc21 | Activity [3]: inactive; Activity [13]: inactive; Activity [16]: inactive; Activity [19]: inactive; Activity [23]: Active; Activity [26]: Active; ΔTm [27]: 0.7 °C; ΔTm [28]: 0.5 °C; Activity [29]: inactive; Activity [30]: Active
3 | – | Active | Active | 0.9 | Active | 0.6 | 4.1 | Active | 0.7 | 2.8 | 0.6 | 3.1 | 3.3 | Active | Active | 3.8 | 4.2 | Active | Active | Active | NCCCNCCCNCCCCCn1cnc2c(=S)[nH]c(N)nc21 | ΔTm [27]: 0.6 °C; ΔTm [28]: 1 °C; Activity [31]: Active
